Data on 30 compounds can be found in ChEMBL document CHEMBL1154196, “Synthesis and evaluation of (S,S)-N,N'-bis-[3-(2,2',6,6'-tetramethylbenzhydryloxy)-2-hydroxy-propyl]-ethylenediamine (S2824) analogs with anti-tuberculosis activity” (2009).

≈ marks a conversion by molar mass, not a printed value.

Experiment [1] concerns Mycobacterium tuberculosis. In words: Antitubercular activity against Mycobacterium tuberculosis H37Ra after 7 days. Format: functional. The conditions noted are these: 168 h.
Experiment [2] can be described thus: Selectivity index, ratio of IC50 for human THP1 cells to MIC for Mycobacterium tuberculosis. Format: functional, THP-1.
Experiment [3] concerns Mycobacterium tuberculosis. In words: Antitubercular activity against Mycobacterium tuberculosis H37Rv ATCC 25618 after 7 days. The conditions noted are these: 168 h. Format: functional.
Experiment [4] relates to Mycobacterium tuberculosis. In words: Antitubercular activity against Mycobacterium tuberculosis H37Rv ATCC 25618 after 2 weeks. It counts as functional. The following applies: 336 h.
The subject of experiment [5] is Mycobacterium tuberculosis. Kind of experiment: Ratio of MBC to MIC for Mycobacterium tuberculosis H37Rv. It counts as functional. In outline:
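H37Rv MBC obtained by subculturing MIC-assay cultures onto drug-free solid medium and counting CFU. The ratio relates this MBC to the MIC for the same strain.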

Experiment [6] relates to Mycobacterium tuberculosis. Kind of experiment: Antitubercular activity against drug-sensitive Mycobacterium tuberculosis by radiometric BACTEC460 method. Format: functional.

As for `O[C@H](COC(c1ccc(Br)cc1)c1ccc(Br)cc1)CN1CCN(C[C@H](O)COC(c2ccc(Br)cc2)c2ccc(Br)cc2)CC1`, inhibition of growth in experiment [1] (MIC) required 28.3 µM (≈ 25 µg/mL). Besides, the Ratio in experiment [2] is reported as above 10.
Turning to `COc1ccc(C(OC[C@@H](O)CNCCNC[C@H](O)COC(c2ccc(OC)c(OC)c2)c2ccc(OC)c(OC)c2)c2ccc(OC)c(OC)c2)cc1OC`, the lowest concentration to inhibit growth in experiment [1] (MIC) was 16 µM (≈ 12.5 µg/mL). For the same compound, the Ratio in experiment [2] was above 10.
As for `O[C@H](CNCCNC[C@@H](O)COC(c1ccc2c(c1)OCCO2)c1ccc2c(c1)OCCO2)COC(c1ccc2c(c1)OCCO2)c1ccc2c(c1)OCCO2`, in experiment [1], the MIC (in general, the lowest concentration found to suppress growth) was found to be 16.2 µM (≈ 12.5 µg/mL). In addition, the Ratio in experiment [2] is listed as above 10.
Take `Cc1ccc(C(OC[C@H](O)CN2CCN(C[C@@H](O)COC(c3ccc(C)cc3)c3ccc(C)cc3)CC2)c2ccc(C)cc2)cc1`: the MIC in experiment [3] worked out at 1.56 µg/mL; in experiment [1] it was 2.5 µM (≈ 1.56 µg/mL); in experiment [6], 3.13 µg/mL (≈ 5.03 µM). In addition, the MBC (usually the lowest tested concentration that kills the bacteria rather than only halting them) in experiment [4] is 6.25 µg/mL (≈ 10 µM). In addition, the Ratio in experiment [2] stood at 12; in experiment [5] it was 4.
On to `Cc1ccc(C(OC[C@H](O)CN2CCCN(C[C@@H](O)COC(c3ccc(C)cc3)c3ccc(C)cc3)CC2)c2ccc(C)cc2)cc1`, for which the MIC in experiment [3] is 0.78 µg/mL; in experiment [1], 1.22 µM (≈ 0.777 µg/mL); in experiment [6] it was 0.78 µg/mL (≈ 1.22 µM). In experiment [4], this compound returned an MBC of 3.13 µg/mL (≈ 4.91 µM). Besides, the Ratio in experiment [2] was determined as 26.92; in experiment [5], 4.
For the compound `O[C@H](CNCCNC[C@@H](O)COC(c1ccc(Br)cc1)c1ccc(Br)cc1)COC(c1ccc(Br)cc1)c1ccc(Br)cc1`, the lowest concentration to inhibit growth in experiment [1] (MIC) was 7.34 µM (≈ 6.29 µg/mL). For the same compound, the Ratio in experiment [2] is on record as above 10.
With `O[C@@H](CNCCNC[C@H](O)COC(c1ccco1)c1ccco1)COC(c1ccco1)c1ccco1`, it took 25 µM (≈ 12.5 µg/mL) to inhibit growth in experiment [1] (MIC). The Ratio in experiment [2] is above 10.
In the same order, the values of `O[C@H](CNCCNC[C@@H](O)COC(c1ccc2c(c1)OCO2)c1ccc2c(c1)OCO2)COC(c1ccc2c(c1)OCO2)c1ccc2c(c1)OCO2` are 17.4 µM (≈ 12.5 µg/mL) and above 10.
As for `Cc1ccc(C(OC[C@@H](O)CN2CCN(C[C@H](O)COC(c3ccc(C)cc3)c3ccc(C)cc3)CC2)c2ccc(C)cc2)cc1`, in experiment [1], the MIC worked out at 40.1 µM (≈ 25 µg/mL). The Ratio in experiment [2] is given as above 10.
Take `Cc1ccc(C(OC[C@@H](O)CN2CCCN(C[C@H](O)COC(c3ccc(C)cc3)c3ccc(C)cc3)CC2)c2ccc(C)cc2)cc1`: the MIC in experiment [3] amounted to 0.78 µg/mL; in experiment [1], 1.22 µM (≈ 0.777 µg/mL); in experiment [6] it was 0.78 µg/mL (≈ 1.22 µM). Also, the MBC in experiment [4] is 1.56 µg/mL (≈ 2.45 µM). The Ratio in experiment [2] is 30.77; in experiment [5], 2.
`CCOc1ccc(C(OC[C@H](O)CNCCNC[C@@H](O)COC(c2ccc(OCC)cc2)c2ccc(OCC)cc2)c2ccc(OCC)cc2)cc1` returned an MIC in experiment [1] of 8.72 µM (≈ 6.25 µg/mL). In experiment [2], the Ratio was above 10.
In experiment [1], `CC(C)(C)c1ccc(C(OC[C@H](O)CNCCNC[C@@H](O)COC(c2ccc(C(C)(C)C)cc2)c2ccc(C(C)(C)C)cc2)c2ccc(C(C)(C)C)cc2)cc1` showed an MIC of 32.7 µM (≈ 25 µg/mL). Besides, in experiment [2], the Ratio is on record as above 10.
With `COc1ccc(C(OC[C@H](O)CNCCNC[C@@H](O)COC(c2ccc(OC)cc2)c2ccc(OC)cc2)c2ccc(OC)cc2)cc1`, in experiment [1], the MIC was determined as 9.46 µM (≈ 6.25 µg/mL). Moreover, the Ratio in experiment [2] is listed as above 10.
For `CC(C)Oc1ccc(C(OC[C@H](O)CNCCNC[C@@H](O)COC(c2ccc(OC(C)C)cc2)c2ccc(OC(C)C)cc2)c2ccc(OC(C)C)cc2)cc1`, the MIC in experiment [1] worked out at 8.09 µM (≈ 6.25 µg/mL). The Ratio in experiment [2] is reported as above 10.
Regarding `Cc1ccc(C(OC[C@H](O)CNCCNC[C@@H](O)COC(c2ccc(C)cc2)c2ccc(C)cc2)c2ccc(C)cc2)cc1`, the MIC in experiment [3] was 3.13 µg/mL; in experiment [1], 5.24 µM (≈ 3.13 µg/mL). Besides, the MBC in experiment [4] is 6.25 µg/mL (≈ 10.5 µM). Moreover, the Ratio in experiment [2] is listed as above 10; in experiment [5], 2.
The corresponding values for `COc1ccc(C(OC[C@@H](O)CNCCNC[C@H](O)COC(c2ccc(OC)cc2)c2ccc(OC)cc2)c2ccc(OC)cc2)cc1` are 3.13 µg/mL, 4.73 µM (≈ 3.13 µg/mL), 25 µg/mL (≈ 37.8 µM), above 10 and 8.
`O[C@H](CNCCNC[C@@H](O)COC(c1ccco1)c1ccco1)COC(c1ccco1)c1ccco1` came in with an MIC in experiment [1] of 50 µM (≈ 25 µg/mL). Also, the Ratio in experiment [2] is above 10.
For `O[C@H](CNCCNC[C@@H](O)COC(c1cccs1)c1cccs1)COC(c1cccs1)c1cccs1`, the lowest concentration to inhibit growth in experiment [1] (MIC) was 22.1 µM (≈ 12.5 µg/mL). The Ratio in experiment [2] is on record as above 10.
The corresponding values for `CCOc1ccc(C(OC[C@@H](O)CNCCNC[C@H](O)COC(c2ccc(OCC)cc2)c2ccc(OCC)cc2)c2ccc(OCC)cc2)cc1` are 8.72 µM (≈ 6.25 µg/mL) and above 10.
With `CC(C)Oc1ccc(C(OC[C@@H](O)CNCCNC[C@H](O)COC(c2ccc(OC(C)C)cc2)c2ccc(OC(C)C)cc2)c2ccc(OC(C)C)cc2)cc1`, in experiment [1], the MIC came out at 16.2 µM (≈ 12.5 µg/mL). Besides, in experiment [2], the Ratio is above 10.
For the compound `O[C@@H](CNCCNC[C@H](O)COC(c1ccc(Br)cc1)c1ccc(Br)cc1)COC(c1ccc(Br)cc1)c1ccc(Br)cc1`, the figures for the minimal inhibitory concentration (MIC) in experiment [3] and in experiment [1] were 3.13 µg/mL and 3.67 µM (≈ 3.14 µg/mL), respectively. The compound further registered an MBC in experiment [4] of 25 µg/mL (≈ 29.2 µM). Moreover, the Ratio in experiment [2] is given as above 10; in experiment [5] it was 8.
`O[C@@H](CNCCNC[C@H](O)COC(c1cccs1)c1cccs1)COC(c1cccs1)c1cccs1`: inhibition of growth in experiment [1] (MIC) required 22.1 µM (≈ 12.5 µg/mL). Also, in experiment [2], the Ratio was above 10.
For the compound `COCOc1ccc(C(OC[C@H](O)CNCCNC[C@@H](O)COC(c2ccc(OCOC)cc2)c2ccc(OCOC)cc2)c2ccc(OCOC)cc2)cc1`, in experiment [1], the MIC stood at 8 µM (≈ 6.25 µg/mL). Besides, the Ratio in experiment [2] is above 10.
Compound `O[C@@H](CNCCNC[C@H](O)COC(c1ccc2c(c1)OCO2)c1ccc2c(c1)OCO2)COC(c1ccc2c(c1)OCO2)c1ccc2c(c1)OCO2` yielded an MIC in experiment [1] of 8.72 µM (≈ 6.25 µg/mL). The Ratio in experiment [2] was above 10.
With `CC[C@@H](CO)NCCN[C@@H](CC)CO` [ETHAMBUTOL], the MIC in experiment [3] stood at 7.64 µM; in experiment [6] it was 3.13 µg/mL (≈ 15.3 µM). The compound also returned an MBC in experiment [4] of 3.13 µg/mL (≈ 15.3 µM).
In experiment [1], `CC(C)(C)c1ccc(C(OC[C@@H](O)CNCCNC[C@H](O)COC(c2ccc(C(C)(C)C)cc2)c2ccc(C(C)(C)C)cc2)c2ccc(C(C)(C)C)cc2)cc1` came in with an MIC of 16.3 µM (≈ 12.5 µg/mL). In experiment [2], the Ratio is given as above 10.
In the same order, the values of `COc1ccc(C(OC[C@H](O)CNCCNC[C@@H](O)COC(c2ccc(OC)c(OC)c2OC)c2ccc(OC)c(OC)c2OC)c2ccc(OC)c(OC)c2OC)c(OC)c1OC` are 13.9 µM (≈ 12.5 µg/mL) and above 10.
The corresponding values for `COCOc1ccc(C(OC[C@@H](O)CNCCNC[C@H](O)COC(c2ccc(OCOC)cc2)c2ccc(OCOC)cc2)c2ccc(OCOC)cc2)cc1` are 8 µM (≈ 6.25 µg/mL) and above 10.
For `Cc1ccc(C(OC[C@@H](O)CNCCNC[C@H](O)COC(c2ccc(C)cc2)c2ccc(C)cc2)c2ccc(C)cc2)cc1`, the MIC in experiment [3] was 3.13 µg/mL; in experiment [1] it was 5.24 µM (≈ 3.13 µg/mL). For the same compound, the MBC in experiment [4] was 6.25 µg/mL (≈ 10.5 µM). Moreover, the Ratio is recorded as above 10 in experiment [2] and 2 in experiment [5].
`O[C@@H](COC(c1ccc(Br)cc1)c1ccc(Br)cc1)CN1CCN(C[C@@H](O)COC(c2ccc(Br)cc2)c2ccc(Br)cc2)CC1`: the lowest concentration to inhibit growth in experiment [1] (MIC) was 28.3 µM (≈ 25 µg/mL). Moreover, the Ratio in experiment [2] is above 10.
